The subject of data set [1] is Mus musculus. Description: Toxicity in NOD/SCID nude mouse xenografted with human Raji cells assessed as reduction in viscera weight at 1 mg/kg, ip administered once in 2 days for 2 weeks measured every day during compound dosing. The following applies: in vivo. The format is organism-based. In short, it runs like this: (§1)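 NOD/SCID mice implanted subcutaneously in the underarm with 5 × 10^6 RAJI cells in 100 μL RPMI 1640 with 10% serum; tumours grown about 1 week, then mice randomized. Body weight recorded daily; organ weights taken at end.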
On the technique in general: A xenograft is tissue or cells of one species grown in another, often human tumour cells in immunodeficient mice.

The test system of data set [2] is Mus musculus. As to the kind of experiment: Toxicity in NOD/SCID nude mouse xenografted with human Raji cells assessed as reduction in body weight at 1 mg/kg, ip administered once in 2 days for 2 weeks measured every day during compound dosing. The format is organism-based. The note with it: in vivo. Put shortly: as §1
Another data set relates to Raji. Description: Antitumor activity against human Raji cells xenografted in NOD/SCID nude mouse assessed as reduction in tumor weight at 1 mg/kg, ip administered once in 2 days for 2 weeks relative to control. In kind it is functional, organism-based. In short, it runs like this: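 NOD/SCID mice were implanted subcutaneously in the underarm with RAJI cells (5 × 10^6 per 100 μL of RPMI 1640 with 10% serum). Tumours reached […] after 1 week, and mice were then randomised. […] Tumour volume was recorded daily and tumour weight at the end.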

Data set [3] is filed under the species Homo sapiens. Description: Effect on c-Myc DNA translocated chromosome product in human Raji cells assessed as decrease in amplification of exon-2 at 1 uM after 12 hrs by RT-PCR method. The format is cell-based. In short, it runs like this: (§2)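 Cells treated 12 h with compound at various concentrations, untreated cells as control. Total RNA (2 μg) reverse-transcribed with oligo dT18 and M-MLV (42 °C 1 h). c-MYC exons 1 and 2, NM23-H2 and β-actin amplified by real-time PCR, products checked on 1% agarose gel. Three independent repeats, mean ± SEM, two-tailed unpaired t test versus untreated.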

For data set [4], the species on record is Homo sapiens. Description: Stabilization of c-Myc G-quadruplex DNA in human Raji cells assessed as decrease in amplification of exon-1 at 1 uM after 12 hrs by RT-PCR method. In kind it is cell-based. Put shortly:
as §2

A short description of data set [5]: Binding affinity to 5'-FAM labeled c-Myc Pu27 G-quadruplex DNA (unknown origin) in presence of K+ ions by MST analysis. Put shortly:
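The DNA was annealed at 95 °C for 5 min, slowly cooled and held at 4 °C overnight. Ligand was run as a 12-point series, 0–20 μM for Pu27 and up to 200 μM for duplex. MST was measured, and KD was fitted to a Hill model from three replicates.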

The species named for data set [6] is Homo sapiens. As to the kind of experiment: Effect on c-Myc DNA translocated chromosome product in human CA46 cells assessed as decrease in amplification of exon-2 at 1 uM after 12 hrs by RT-PCR method. In kind it is cell-based. In short, it runs like this: as §2
The nature of data set [7]: Selectivity ratio of Kd for 5'-FAM labeled duplex DNA (unknown origin) to Kd for 5'-FAM labeled c-Myc Pu27 G-quadruplex DNA (unknown origin). In short, it runs like this: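 MST binding: FAM-Pu27 or FAM-duplex oligo at 10 μM in 10 mM Tris-HCl pH 7.4 with 150 mM KCl, annealed 95 °C 5 min, slow-cooled, held 4 °C overnight. Ligand titrated as a 12-point series, 0–20 μM for G4 or up to 200 μM for duplex. KD fitted with Hill model; three replicates.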

A short description of data set [8]: Stabilization of 5'-FAM/3'-TAMRA labeled c-Myc Pu22 G-quadruplex DNA (unknown origin) assessed as change in melting temperature at 2 uM by FRET assay. In short, it runs like this:
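FRET melting of FAM/TAMRA-labelled FPu22T (0.2 μM) in 10 mM Tris-HCl pH 7.4 with 2 mM KCl, ligand 2 μM, in a real-time PCR machine. Excitation 470 nm, emission 530 nm, read every 1 °C from 37 to 99 °C after 30 s hold at each step; ΔTm versus probe alone.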

For data set [9], the species on record is Homo sapiens. Description: Stabilization of c-Myc G-quadruplex DNA in human CA46 cells assessed as decrease in amplification of exon-1 at 1 uM after 12 hrs by RT-PCR method. The format is cell-based. In short, it runs like this: as §2
The nature of data set [10]: Inhibition of NM23-H2 binding to 5'-FAM labeled c-Myc Pu27 G-quadruplex DNA (unknown origin) at 10 uM preincubated for 1 hr followed by NM23-H2 addition by electrophoretic mobility shift assay relative to control. In short, it runs like this: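 Annealed labeled Pu27 (1.5 μM) preincubated 1 h at 25 °C with 10 μM ligand or 5% DMSO. Recombinant His-tagged NM23-H2 (0.5 μM, E. coli BL21, nickel-purified) then added for 1 h at 37 °C. Complexes resolved on 5% native polyacrylamide gel in 0.5× TBE at 4 °C. Inhibition taken as loss of complex band intensity versus no-compound band set at 100%. Run three times.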

Molecules are shown by their SMILES. Calls of active or inactive are those of the source. No cut-off for these calls is given here.

In the case of `COc1cccc2c1C(=O)c1c(O)c3c(c(O)c1C2=O)C[C@@](O)(C(=O)CO)C[C@@H]3O[C@H]1C[C@H](N)[C@H](O)[C@H](C)O1` [DOXORUBICIN], the Activity entry in the data set on Mus musculus [1] and in the data set on Mus musculus [2] was “Toxic” throughout. For the same molecule, the outcome in the data set with Raji was Active.

As to `CN(C)CCCNc1c2ccccc2nc2c1[nH]c1ccccc12`, the result (in the data set listed under Homo sapiens [3]; in the data set filed under Homo sapiens [4]; in the data set listed under Homo sapiens [6]; in data set [8]; in the data set filed under Homo sapiens [9]) was Active. Also, the equilibrium dissociation constant (Kd) in data set [5] is 7.8 µM. The Selectivity ratio in data set [7] is 1.02. Moreover, in data set [10], the inhibition entry was “Active”.

In general, Kd refers to the free concentration of one partner at which half of the binding sites on the other are occupied at equilibrium, for simple one-to-one binding.
